We go through 6 compounds from ChEMBL document CHEMBL1136489 (Bioorg Med Chem Lett, 2003).

pIC50: −log10 of the molar value.

What all share (format): protein-complex assay
Experiment [1] concerns the target Protein farnesyltransferase (Homo sapiens, UniProt P49354+P49356). Briefly: In vitro inhibition of farnesyl protein transferase. Put shortly:
(§1)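 Cell-free enzyme inhibition assay, run as previously described with modifications.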

In experiment [2] the target is Geranylgeranyl transferase type I (Homo sapiens, UniProt P49354+P53609). In words: In vitro inhibition of Geranylgeranyl protein transferase I. Put shortly: as §1
The target of experiment [3] is Protein farnesyl/geranylgeranyl transferase (Homo sapiens) (UniProt P49354+P49356+P53609). In words: Selectivity for Geranylgeranyl protein transferase I compared to farnesyl protein transferase.

A word on the pIC50: it is the IC50 on a negative log10 scale, so that one unit is a factor of ten. For the compound `CCC(C(=O)NC/C=C(\C)CC/C=C(\C)CC/C=C(\C)CCC=C(C)C)P(=O)(O)O` (stereo unspecified), the pIC50 in experiment [1] was below 5.00; in experiment [2], 6.25. Moreover, in experiment [3], the Selectivity is above 18.
For `CC(C)=CCC/C(C)=C/CC/C(C)=C/CC/C(C)=C/CNC(=O)C(C)P(=O)(O)O` (stereo unspecified), in that order: below 5.00, 6.95 and above 90.
With `CC(C)=CCC/C(C)=C/CC/C(C)=C/CC/C(C)=C/CONC(=O)CP(=O)(O)O`, the pIC50 in experiment [2] was 7.18.
In the case of `CC(C)=CCC/C(C)=C/CC/C(C)=C/CC/C(C)=C/CNC(=O)CP(=O)(O)O`, the pIC50 in experiment [1] is 5.30; in experiment [2], 6.56. The compound further gave a Selectivity in experiment [3] of 18.
On the same counts, the results for `CCC(C(=O)NOC/C=C(\C)CC/C=C(\C)CC/C=C(\C)CCC=C(C)C)P(=O)(O)O` (stereo unspecified) are below 5.00, 6.84 and above 68.
On the same counts, the results for `CC(C)=CCC/C(C)=C/CC/C(C)=C/CC/C(C)=C/CONC(=O)C(C)P(=O)(O)O` (stereo unspecified) are below 5.00, 6.82 and above 66.
